A selection: hits, their analogues and other compounds. The true share with any hit is near 1%.
LYPLA2 inh: LYPLA2 inhibitors, primary screen, counter-screen for PME1 inhibitor project, biochemical, fluorescence polarization, FP-Rh probe ABPP | recombinant LYPLA2 | inhibition, % at 5.9 µM | 0.38% of 320,000 active;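 active = inhibition above the screen-wide mean plus 3 SD, limit set per campaign, cut at about 26% in these data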;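 note: 0% = LYPLA2 with DMSO and 100% = wells lacking LYPLA2 enzyme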
Target sequence (O95372 whole entry, looked up): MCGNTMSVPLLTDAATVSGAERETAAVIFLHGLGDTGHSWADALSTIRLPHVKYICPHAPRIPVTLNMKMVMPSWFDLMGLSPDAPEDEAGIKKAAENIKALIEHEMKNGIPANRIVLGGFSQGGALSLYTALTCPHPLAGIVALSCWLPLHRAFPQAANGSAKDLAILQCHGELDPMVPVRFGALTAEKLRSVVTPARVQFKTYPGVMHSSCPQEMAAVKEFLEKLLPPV
proCasp7 act: procaspase-7 activators, primary screen, counter-screen for procaspase-3 activator project, biochemical, absorbance, HTS, human; Caspase-7 (Homo sapiens), P55210; recombinant procaspase-7, Ac-DEVD-pNA absorbance 405 nm; D23A/D198A/D206A triple mutant, cannot self-cleave; scale: DMSO 0, 5 µM enzyme 100; activation, % at 8.5 µM; 0.093% of 330,000 active;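 active = percent activation above the screen-wide mean plus 3 SD, cut at about 25% in these data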
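System: Procaspase-7 triple mutant (PC-7 D3A); measure: % activation from two-timepoint absorbance difference, scaled to controls; times: 1 h compound preincubation, 2 h substrate cleavage, 25 °C; also added: Ac-DEVD-pNA substrate, 400 µM as added; measured by: Epi-absorbance of released pNA at 405 nm, two timepoints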
LYPLA1 inh: LYPLA1 inhibitors, primary screen, counter-screen for PME1 inhibitor project, biochemical, fluorescence polarization, FP-Rh probe ABPP | Acyl-protein thioesterase 1 (Homo sapiens), O75608 | recombinant LYPLA1 | inhibition, % at 5.9 µM | 0.16% of 320,000 active;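 active = inhibition above the mean of all tested compounds plus 3 SD, set per campaign, cut at about 14% in these data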;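 note: inhibitors block serine hydrolase probe labeling of LYPLA1 so polarization falls; 0% = enzyme with DMSO and 100% = wells lacking LYPLA1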
Target sequence (O75608 whole entry, looked up): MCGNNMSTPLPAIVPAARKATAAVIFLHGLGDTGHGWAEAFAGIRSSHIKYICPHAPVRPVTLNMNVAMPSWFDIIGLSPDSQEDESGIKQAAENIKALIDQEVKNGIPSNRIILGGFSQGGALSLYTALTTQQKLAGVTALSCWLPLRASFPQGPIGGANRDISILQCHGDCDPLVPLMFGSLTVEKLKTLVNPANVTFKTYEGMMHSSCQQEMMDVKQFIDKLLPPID
proCasp3 act: activators of human procaspase-3 D3A mutant, primary screen, biochemical, absorbance, PC-3 D3A mutant, single concentration. Caspase-3 (Homo sapiens), P42574. recombinant procaspase-3 D3A, Ac-DEVD-pNA absorbance 405 nm. activation, % at 8.5 µM. 0.11% of 330,000 active. AID 463141, 2010;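 active = activation above the mean of all tested compounds plus 3 SD, cut at about 21% in these data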;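 note: 0% = DMSO alone and 100% = DMSO wells spiked with extra 5 µM PC-3 D3A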
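Evaluation: percent activation relative to control range; Material: Procaspase-3 D3A mutant, all three cleavage aspartates alanine; Compound: single dose, 8.5 µM nominal compound, 0.8% DMSO; Replication: one well per compound; Signal: absorbance at 405 nm, 0 and 120 min; Schedule: 1 h preincubation plus 2 h reaction at 25 °C.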
PREPL inhibitor: PREPL enzyme inhibitors, primary screen, biochemical, fluorescence polarization; recombinant PREPL, fluorescence polarization activity-based probe; 0.68% of 320,000 active; inhibition, % at 5.96 µM; in the data active = inhibition above about 43%;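 note: 0% = enzyme with DMSO and 100% = wells lacking enzyme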
LYPLA2 conf: LYPLA2 inhibitors, retest, confirmation, counter-screen for PME1 inhibitor project, biochemical, fluorescence polarization, FP-Rh probe ABPP; shares compounds with LYPLA2 inh; recombinant LYPLA2; inhibition, % at 5.9 µM; 72% of 1,100 active; AID 2232, 2010;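 active = mean inhibition across replicates above the hit cutoff set in the primary screen, cut at about 26% in these data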;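 note: blocked labeling of the enzyme by serine hydrolase FP-Rh probe lowers polarization; 0% = enzyme with DMSO and 100% = wells lacking LYPLA2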
LYPLA2 gel ABPP: LYPLA2 inhibitors in proteome, late-stage follow-up, gel-based competitive ABPP, fluorescence, assay provider | 30% of 150 active | rhLYPLA2 in mouse brain proteome, gel ABPP FP-Rh | inhibition, % at 20 µM | shares compounds with LYPLA2 inh;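 active = inhibition of LYPLA2 enzyme probe labeling above about 50%, limit read from the data; inactive = inhibition below that limit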;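 note: loss of FP-Rh probe labeling of the LYPLA2 gel band measured as band density; 0% = DMSO only control band and 100% = blank gel background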
Active calls of the source: *; · = no result given.

SMILES | LYPLA2 inh | proCasp7 act | LYPLA1 inh | proCasp3 act | PREPL inhibitor | LYPLA2 conf | others
COC(=O)c1ccc(NC(=O)C(=O)N2CCN(C(=S)Nc3ccc(C)cc3)CC2)cc1 | 48* | 8 | 0 | 4 | 2 | 54*
Cn1ncc(C(=O)N=S(C)(=O)c2ccccc2)c1[N+](=O)[O-] (stereo not given) | -7 | -4 | -3 | 8 | -2 | ·
Cc1cc(OCC(=O)N2CCOCC2)c(C(C)C)cc1Cl | -2 | -13 | 0 | 0 | 17 | ·
Cn1c(=O)c2c(ncn2CC(=O)N/N=C/C(Cl)=C/c2ccccc2)n(C)c1=O | 32* | 1 | 8 | -2 | 11 | 22
CCC(C)NC(=O)CN(c1ccc(OC)cc1)S(=O)(=O)c1ccc(NC(C)=O)cc1 (stereo not given) | -11 | 15 | -7 | 4 | 4 | ·
Cc1ccc(C(=O)NC(C)c2ccccc2)cc1S(=O)(=O)N1CCOCC1 (stereo not given) | 7 | 8 | 4 | 2 | -8 | ·
O=C(c1cc(-c2ccc(F)cc2)no1)N1CCN(Cc2ccc3c(c2)OCO3)CC1 | 33* | -1 | 1 | 2 | -4 | 35*
CCOc1cc(CNc2ccc(N(C)C)cc2)cc(Br)c1OCC(=O)NC(C)(C)C | 11 | -12 | 2 | -1 | 14 | ·
C=CCn1c(Oc2ccccc2F)nc2c1c(=O)n(C)c(=O)n2C | 3 | 8 | -1 | -4 | -5 | ·
COc1cc(/C=C2\CCc3ccccc3C2=O)cc(OC)c1OC | 27* | 8 | 3 | 8 | 7 | 18
CCCCCCCCOC(=O)CCc1c(C)[nH]c(=S)[nH]c1=O | 39* | -4 | 3 | -10 | 9 | 30*
COc1cc(OC)cc(C(=O)N2CC(=O)Nc3ccccc32)c1 | 6 | 6 | 3 | 7 | 0 | ·
CCCCCCOC(=O)CCc1c(C)nc(N)[nH]c1=O | -1 | 3 | -3 | -11 | 0 | ·
COc1cccc(NC(=S)N2CCN(c3ccc([N+](=O)[O-])cc3)CC2)c1 | 0 | -10 | -2 | -6 | -7 | ·
NC(=O)c1cc([N+](=O)[O-])ccc1NCc1cccc([N+](=O)[O-])c1 | 29* | -10 | 4 | -12 | 12 | 29*
CCN(CC)CCN1C(=O)c2ccccc2NC1c1ccc(Br)cc1 (stereo not given) | 28* | -1 | -1 | 1 | -15 | -3
CCN1CCc2c(sc(NC(=O)c3ccc(C(=O)c4ccccc4)cc3)c2C(N)=O)C1 | 26* | 4 | -2 | 3 | 24 | 25
Cc1cccc(CC(=O)NC2CCS(=O)(=O)C2)c1 (stereo not given) | 4 | 2 | -2 | 1 | 9 | ·
CC1(C)NC(=O)N(CC(O)COc2ccccc2[N+](=O)[O-])C1=O (stereo not given) | -1 | 17 | -2 | 2 | 0 | ·
COC(=O)c1ccc(NC(=O)c2ccc3c(c2)C(=O)N(Cc2cccnc2)C3=O)cc1 | 50* | 3 | 5 | -1 | 7 | 51*
CCOC(=O)c1ccc(NC(=O)CC2S/C(=N/N=C3/NC(=O)CS3)NC2=O)cc1 (stereo not given) | 32* | 10 | 1 | -2 | 2 | 2

Source: PubChem BioAssay (The Scripps Research Institute Molecular Screening Center)
